In brackets after ≈: the same amount, converted by molar mass. Activity calls are given as the source filed them. The rule behind the calls is not given here.
Legend:
[1] = test system: MCF7; experiment: Cytotoxicity against human MCF7 cells by MTT assay; format: functional, cell-based
Summary of the method: (§1)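 Freshly trypsinized cells were seeded at 5000-10 000 per well, and compounds were added from DMSO stocks and left for 3 days. Attached cells were then given MTT ([…], 1 h) and dissolved in DMSO, with absorbance read at 550 nm.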

[2] = test system: A549; experiment: Cytotoxicity against human A549 cells by MTT assay; format: functional, cell-based; summary of the method: as §1
[3] = test system: HL-60; experiment: Cell cycle arrest in human HL60 cells assessed as accumulation at G0/G1 cells at 2.5 ug/ml after 24 hrs; format: functional
Summary of the method: (§2)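 Treated and control HL60 cells harvested, washed in cold PBS, fixed in 70% ethanol and held at 4 °C. […] DNA content read by flow cytometry. Fractions in sub-G1, G0/G1, S and G2/M assigned by cell-cycle modelling software.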

[4] = test system: HL-60; experiment: Cell cycle arrest in human HL60 cells assessed as accumulation at S cells at 1.250 ug/ml after 24 hrs; format: functional; summary of the method: as §2
[5] = test system: HepG2; experiment: Cytotoxicity against human HepG2 cells by MTT assay; format: functional, cell-based; summary of the method: as §1
[6] = test system: HL-60; experiment: Cell cycle arrest in human HL60 cells assessed as accumulation at G2 cells at 2.5 ug/ml after 24 hrs; format: functional; summary of the method: as §2
[7] = test system: HL-60; experiment: Cell cycle arrest in human HL60 cells assessed as accumulation at G2 cells at 5 ug/ml after 24 hrs; format: functional; summary of the method: as §2
[8] = test system: HL-60; experiment: Cell cycle arrest in human HL60 cells assessed as accumulation at S cells at 5 ug/ml after 24 hrs; format: functional; summary of the method: as §2
[9] = test system: HL-60; experiment: Cell cycle arrest in human HL60 cells assessed as accumulation at G2 cells at 1.250 ug/ml after 24 hrs; format: functional; summary of the method: as §2
[10] = test system: HL-60; experiment: Induction of apoptosis in human HL60 cells assessed as increase in Bax protein level by Western blotting; format: functional, cell-based
Summary of the method: (§3)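 Lysate cleared at 20000g, 30 min, 4 °C and protein measured by BCA. 50 µg resolved on 12% SDS-PAGE, blotted to PVDF and probed for PARP, Bax and Bcl-2, with β-tubulin as loading control.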

[11] = test system: HL-60; experiment: Cell cycle arrest in human HL60 cells assessed as accumulation at S cells at 0.625 ug/ml after 24 hrs by flow cytometry; format: functional; summary of the method: as §2
[12] = test system: HL-60; experiment: Cell cycle arrest in human HL60 cells assessed as accumulation at subG1 cells at 0.625 ug/ml after 24 hrs by flow cytometry; format: functional; summary of the method: as §2
[13] = test system: HL-60; experiment: Cell cycle arrest in human HL60 cells assessed as accumulation at S cells at 2.5 ug/ml after 24 hrs; format: functional; summary of the method: as §2
[14] = test system: HL-60; experiment: Cell cycle arrest in human HL60 cells assessed as accumulation at subG1 cells at 1.250 ug/ml after 24 hrs; format: functional; summary of the method: as §2
[15] = test system: HL-60; experiment: Cell cycle arrest in human HL60 cells assessed as accumulation at G0/G1 cells at 0.625 ug/ml after 24 hrs by flow cytometry; format: functional; summary of the method: as §2
[16] = test system: HL-60; experiment: Cell cycle arrest in human HL60 cells assessed as accumulation at G0/G1 cells at 1.250 ug/ml after 24 hrs; format: functional; summary of the method: as §2
[17] = test system: HL-60; experiment: Cell cycle arrest in human HL60 cells assessed as accumulation at subG1 cells at 2.5 ug/ml after 24 hrs; format: functional; summary of the method: as §2
[18] = test system: HL-60; experiment: Cell cycle arrest in human HL60 cells assessed as accumulation at G2 cells at 0.625 ug/ml after 24 hrs by flow cytometry; format: functional; summary of the method: as §2
[19] = test system: HL-60; experiment: Cytotoxicity against human HL60 cells by MTT assay; format: functional, cell-based; summary of the method: as §1
[20] = test system: HL-60; experiment: Induction of apoptosis in human HL60 cells assessed as PARP cleavage by Western blotting; format: functional, cell-based; summary of the method: as §3
[21] = test system: HL-60; experiment: Induction of apoptosis in human HL60 cells assessed as effect on Bcl2 protein level by Western blotting; format: functional, cell-based; summary of the method: as §3
[22] = test system: HL-60; experiment: Cell cycle arrest in human HL60 cells assessed as accumulation at subG1 cells at 5 ug/ml after 24 hrs; format: functional; summary of the method: as §2
[23] = Cytotoxicity against human Hep3B cells by MTT assay; format: functional, cell-based, Hep 3B2; summary of the method: as §1
[24] = test system: HL-60; experiment: Cell cycle arrest in human HL60 cells assessed as accumulation at G0/G1 cells at 5 ug/ml after 24 hrs; format: functional; summary of the method: as §2
[25] = test system: MDA-MB-231; experiment: Cytotoxicity against human MDA-MB-231 cells by MTT assay; format: functional, cell-based; summary of the method: as §1
[26] = test system: Ca9-22; experiment: Cytotoxicity against human sCa9-22 cells by MTT assay; format: functional, cell-based; summary of the method: as §1
[27] = test system: B16; experiment: Cytotoxicity against mouse B16 cells; format: functional, cell-based

Compound	IC50 [1] [µg/mL]	IC50 [2] [µg/mL]	IC50 [5] [µg/mL]	IC50 [19] [µg/mL]	IC50 [23] [µg/mL]	IC50 [25] [µg/mL]	IC50 [26] [µg/mL]	IC50 [27] [µg/mL]	other results
C=C(C=O)[C@@H]1CC[C@]2(CO)CC[C@]3(C)[C@H](CC[C@@H]4[C@@]5(C)CCC(=O)C(C)(C)[C@@H]5CC[C@]43C)[C@@H]12	2.9 (≈ 6.38 µM)	16.4 (≈ 36.1 µM)	12.6 (≈ 27.7 µM)	1.6 (≈ 3.52 µM)	4.7 (≈ 10.3 µM)	7.9 (≈ 17.4 µM)	1.4 (≈ 3.08 µM)	–	Activity [3]: 56%; Activity [4]: 30.5%; Activity [6]: 11.5%; Activity [7]: 7.8%; Activity [8]: 19.8%; Activity [9]: 11.2%; Activity [10]: Active; Activity [11]: 30.3%; Activity [12]: 1.6%; Activity [13]: 22.3%; Activity [14]: 2.8%; Activity [15]: 54.2%; Activity [16]: 55.5%; Activity [17]: 10.2%; Activity [18]: 13.9%; Activity [20]: Active; Activity [21]: inactive; Activity [22]: 57.8%; Activity [24]: 14.6%
C=C(CO)[C@@H]1CC[C@]2(C)CC[C@]3(C)[C@H](CC[C@@H]4[C@@]5(C)CCC(=O)C(C)(C)[C@@H]5CC[C@]43C)[C@@H]12	–	–	–	–	–	–	–	9.2 (≈ 20.9 µM)	–
C=C(C)[C@@H]1CC[C@]2(CO)CC[C@]3(C)[C@H](CC[C@@H]4[C@@]5(C)CC[C@@H](O)C(C)(C)[C@@H]5CC[C@]43C)[C@@H]12 [3-EPI-BETULIN]	16 (≈ 36.1 µM)	15.7 (≈ 35.5 µM)	6.7 (≈ 15.1 µM)	1.7 (≈ 3.84 µM)	9.3 (≈ 21 µM)	> 20	> 20	–	–
C=C(C)[C@@H]1CC[C@]2(C(=O)O)CC[C@]3(C)[C@H](CC[C@@H]4[C@@]5(C)CC[C@H](O)C(C)(C)[C@@H]5CC[C@]43C)[C@@H]12 [BETULINIC ACID]	4 (≈ 8.76 µM)	2.8 (≈ 6.13 µM)	3.1 (≈ 6.79 µM)	2 (≈ 4.38 µM)	1.7 (≈ 3.72 µM)	3.5 (≈ 7.66 µM)	> 20	5 (≈ 10.9 µM)	–
COc1cccc2c1C(=O)c1c(O)c3c(c(O)c1C2=O)C[C@@](O)(C(=O)CO)C[C@@H]3O[C@H]1C[C@H](N)[C@H](O)[C@H](C)O1 [DOXORUBICIN]	0.32 (≈ 0.589 µM)	–	0.17 (≈ 0.313 µM)	0.003 (≈ 0.00552 µM)	0.27 (≈ 0.497 µM)	0.15 (≈ 0.276 µM)	0.09 (≈ 0.166 µM)	–	–
C=C(C)[C@@H]1CC[C@]2(C(=O)O)CC[C@]3(C)[C@H](CC[C@@H]4[C@@]5(C)CC[C@@H](O)C(C)(C)[C@@H]5CC[C@]43C)[C@@H]12 [EPIBETULINIC ACID]	9.7 (≈ 21.2 µM)	9.7 (≈ 21.2 µM)	9.3 (≈ 20.4 µM)	2.3 (≈ 5.04 µM)	8.1 (≈ 17.7 µM)	9.2 (≈ 20.1 µM)	–	–	–
